Measured values published in ChEMBL document CHEMBL1275556, “High prevalence of plasmid-mediated quinolone resistance genes qnr and aac(6')-Ib-cr in clinical isolates of Enterobacteriaceae from nine teaching hospitals in China” (2008).
Converted amounts (≈) assume the structure as drawn.

What was measured:
Klebsiella pneumoniae [1] = assay: Antimicrobial activity against aac(6')-Ib-cr-negative Klebsiella pneumoniae SY22 harboring GyrA S83I, ParC S80I mutant, wild-type GyrB and qnrS genes by agar dilution method; type: functional
Outline: (§1)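 MICs were determined by the CLSI agar dilution method (M7-A7) and interpreted against CLSI M100-S17 breakpoints.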

Klebsiella pneumoniae [2] = assay: Antimicrobial activity against aac(6')-Ib-cr-positive Klebsiella pneumoniae SY26 harboring GyrA S83I, ParC S80I mutant, wild-type GyrB and qnrB genes by agar dilution method; type: functional
Outline: (§2)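 MICs were determined on clinical isolates by CLSI agar dilution (M7-A7) and interpreted against CLSI M100-S17 breakpoints.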

Citrobacter freundii [3] = assay: Antimicrobial activity against aac(6')-Ib-cr-positive Citrobacter freundii JN1 harboring GyrA T83I, ParC S80I mutant, wild-type GyrB and qnrA genes by agar dilution method; type: functional; outline: as §1
Klebsiella pneumoniae [4] = assay: Antimicrobial activity against aac(6')-Ib-cr-positive Klebsiella pneumoniae JN41 harboring GyrA S83I, ParC S80I mutant, wild-type GyrB and qnrB genes by agar dilution method; type: functional; outline: as §2
Klebsiella pneumoniae [5] = assay: Antimicrobial activity against aac(6')-Ib-cr-negative Klebsiella pneumoniae SY22T harboring qnrS gene by agar dilution method; type: functional; outline: as §1
Escherichia coli [6] = assay: Antimicrobial activity against aac(6')-Ib-cr-negative Escherichia coli PU12 harboring GyrA S83L mutant, wild-type GyrB, ParC and qnrS genes by agar dilution method; type: functional; outline: as §1
Enterobacter cloacae [7] = assay: Antimicrobial activity against aac(6')-Ib-cr-negative Enterobacter cloacae GZ47T harboring qnrB gene by agar dilution method; type: functional
Enterobacter cloacae [8] = assay: Antimicrobial activity against aac(6')-Ib-cr-negative Enterobacter cloacae FJ67 harboring […] and qnrS genes by agar dilution method; type: functional
Citrobacter freundii [9] = assay: Antimicrobial activity against aac(6')-Ib-cr-positive Citrobacter freundii JN1T by agar dilution method; type: functional; outline: as §1
Klebsiella pneumoniae [10] = assay: Antimicrobial activity against aac(6')-Ib-cr-positive Klebsiella pneumoniae SY26T harboring wild-type GyrA, ParC, GyrB and qnrB genes by agar dilution method; type: functional
Outline: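 Transconjugants were made by conjugating a qnr/aac(6')-Ib-cr donor with azide-resistant E. coli J53. MICs were read by CLSI agar dilution (M7-A7) and interpreted per M100-S17.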

Citrobacter freundii [11] = assay: Antimicrobial activity against aac(6')-Ib-cr-positive Citrobacter freundii JS33 harboring GyrA T83I mutant, wild-type ParC, GyrB, qnrA and qnrB genes by agar dilution method; type: functional; outline: as §1
Enterobacter cloacae [12] = assay: Antimicrobial activity against aac(6')-Ib-cr-negative Enterobacter cloacae GZ47 harboring qnrB and qnrS genes by agar dilution method; type: functional
Citrobacter freundii [13] = assay: Antimicrobial activity against aac(6')-Ib-cr-positive Citrobacter freundii TJ15 harboring GyrA T83I, ParC S80I mutant, wild-type GyrB, qnrB genes by agar dilution method; type: functional; outline: as §1
Enterobacter cloacae [14] = assay: Antimicrobial activity against aac(6')-Ib-cr-negative Enterobacter cloacae FJ61T harboring qnrS gene by agar dilution method; type: functional
Enterobacter cloacae [15] = assay: Antimicrobial activity against aac(6')-Ib-cr-negative Enterobacter cloacae WH42T harboring qnrA gene by agar dilution method; type: functional
Citrobacter freundii [16] = assay: Antimicrobial activity against aac(6')-Ib-cr-negative Citrobacter freundii JN64T harboring qnrA gene by agar dilution method; type: functional; outline: as §1
Escherichia coli [17] = assay: Antimicrobial activity against aac(6')-Ib-cr-negative Escherichia coli PU12T harboring wild-type GyrA, GyrB, ParC and qnrS genes by agar dilution method; type: functional; outline: as §1
Klebsiella pneumoniae [18] = assay: Antimicrobial activity against aac(6')-Ib-cr-positive Klebsiella pneumoniae GZ40 harboring GyrA S83I, ParC S80I mutant, wild-type GyrB and qnrB genes by agar dilution method; type: functional; outline: as §1
Escherichia coli [19] = assay: Antimicrobial activity against aac(6')-Ib-cr-positive Escherichia coli FJ3 harboring GyrA S83L, ParC S80R mutant, wild-type GyrB and qnrB genes by agar dilution method; type: functional; outline: as §1
Enterobacter cloacae [20] = assay: Antimicrobial activity against aac(6')-Ib-cr-negative Enterobacter cloacae GZ51T harboring qnrA gene by agar dilution method; type: functional
Klebsiella pneumoniae [21] = assay: Antimicrobial activity against aac(6')-Ib-cr-positive Klebsiella pneumoniae WH99 harboring wild-type GyrA, ParC, GyrB and qnrB genes by agar dilution method; type: functional; outline: as §2
Klebsiella pneumoniae [22] = assay: Antimicrobial activity against aac(6')-Ib-cr-positive Klebsiella pneumoniae JN41T harboring qnrB gene by agar dilution method; type: functional
Outline: (§3)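 Transconjugants were made by conjugating a qnr/aac(6')-Ib-cr donor with azide-resistant E. coli J53. Selection used Trypticase soy agar with sodium azide 150 µg/ml and sulfamethoxazole 180 µg/ml. […] MICs were read by CLSI agar dilution (M7-A7) and interpreted per M100-S17.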

Citrobacter freundii [23] = assay: Antimicrobial activity against aac(6')-Ib-cr-positive Citrobacter freundii TJ15T harboring wild-type GyrA, ParC, GyrB genes by agar dilution method; type: functional; outline: as §1
Enterobacter cloacae [24] = assay: Antimicrobial activity against aac(6')-Ib-cr-negative Enterobacter cloacae WH42 harboring wild-type GyrA, ParC, GyrB and qnrA genes by agar dilution method; type: functional
Enterobacter cloacae [25] = assay: Antimicrobial activity against aac(6')-Ib-cr-negative Enterobacter cloacae FJ61 harboring GyrA S83I, GyrA D87A, ParC S80I mutant, wild-type GyrB and qnrS genes by agar dilution method; type: functional
Enterobacter cloacae [26] = assay: Antimicrobial activity against aac(6')-Ib-cr-negative Enterobacter cloacae FJ67T harboring qnrS gene by agar dilution method; type: functional
Enterobacter cloacae [27] = assay: Antimicrobial activity against aac(6')-Ib-cr-positive Enterobacter cloacae FJ63T harboring qnrS gene by agar dilution method; type: functional
Citrobacter freundii [28] = assay: Antimicrobial activity against aac(6')-Ib-cr-negative Citrobacter freundii JN64 harboring GyrA T83I, wild-type ParC, GyrB and qnrA genes by agar dilution method; type: functional; outline: as §1
Klebsiella pneumoniae [29] = assay: Antimicrobial activity against aac(6')-Ib-cr-positive Klebsiella pneumoniae JN132T harboring qnrB gene by agar dilution method; type: functional; outline: as §3
Enterobacter cloacae [30] = assay: Antimicrobial activity against aac(6')-Ib-cr-negative Enterobacter cloacae SH39 harboring GyrA S83I, ParC S80I mutant, wild-type GyrB and qnrA genes by agar dilution method; type: functional
Enterobacter cloacae [31] = assay: Antimicrobial activity against aac(6')-Ib-cr-negative Enterobacter cloacae GZ51 harboring qnrA gene by agar dilution method; type: functional
Enterobacter cloacae [32] = assay: Antimicrobial activity against aac(6')-Ib-cr-negative Enterobacter cloacae SH39T harboring qnrA gene by agar dilution method; type: functional
Citrobacter freundii [33] = assay: Antimicrobial activity against aac(6')-Ib-cr-positive Citrobacter freundii PU55 harboring GyrA T83I, ParC S80I mutant, wild-type GyrB, qnrA genes by agar dilution method; type: functional; outline: as §1
Enterobacter cloacae [34] = assay: Antimicrobial activity against aac(6')-Ib-cr-positive Enterobacter cloacae FJ63 harboring GyrA S83I, GyrA D87A, ParC S80I mutant, wild-type GyrB and qnrS genes by agar dilution method; type: functional
Klebsiella pneumoniae [35] = assay: Antimicrobial activity against aac(6')-Ib-cr-positive Klebsiella pneumoniae WH99T harboring qnrB gene by agar dilution method; type: functional; outline: as §3
Klebsiella pneumoniae [36] = assay: Antimicrobial activity against aac(6')-Ib-cr-positive Klebsiella pneumoniae JN132 harboring GyrA S83I, ParC S80I mutant, wild-type GyrB and qnrB genes by agar dilution method; type: functional; outline: as §2
Citrobacter freundii [37] = assay: Antimicrobial activity against aac(6')-Ib-cr-positive Citrobacter freundii JS33T harboring qnrA gene by agar dilution method; type: functional; outline: as §1
Klebsiella pneumoniae [38] = assay: Antimicrobial activity against aac(6')-Ib-cr-positive Klebsiella pneumoniae GZ40T harboring qnrB gene by agar dilution method
Escherichia coli [39] = assay: Antimicrobial activity against Escherichia coli J53 harboring wild-type GyrA, ParC, GyrB genes by agar dilution method
Citrobacter freundii [40] = assay: Antimicrobial activity against aac(6')-Ib-cr-positive Citrobacter freundii PU55T harboring wild-type GyrA, ParC, GyrB and qnrA genes by agar dilution method
Escherichia coli [41] = assay: Antimicrobial activity against aac(6')-Ib-cr-positive Escherichia coli FJ3T harboring wild-type GyrA, ParC, GyrB and qnrB genes by agar dilution method

## GENTAMICIN
Klebsiella pneumoniae [1]
  MIC: 128 µg/mL
Klebsiella pneumoniae [2]
  MIC: > 256 µg/mL
Citrobacter freundii [3]
  MIC: 1 µg/mL
Klebsiella pneumoniae [4]
  MIC: 1 µg/mL
Klebsiella pneumoniae [5]
  MIC: 32 µg/mL
Escherichia coli [6]
  MIC: 2 µg/mL
Enterobacter cloacae [7]
  MIC: 128 µg/mL
Enterobacter cloacae [8]
  MIC: 2 µg/mL
Citrobacter freundii [9]
  MIC: 1 µg/mL
Klebsiella pneumoniae [10]
  MIC: > 256 µg/mL
Citrobacter freundii [11]
  MIC: 64 µg/mL
Enterobacter cloacae [12]
  MIC: 256 µg/mL
Citrobacter freundii [13]
  MIC: 256 µg/mL
Enterobacter cloacae [14]
  MIC: 1 µg/mL
Enterobacter cloacae [15]
  MIC: 8 µg/mL
Citrobacter freundii [16]
  MIC: > 256 µg/mL
Escherichia coli [17]
  MIC: 1 µg/mL
Klebsiella pneumoniae [18]
  MIC: 1 µg/mL
Escherichia coli [19]
  MIC: 128 µg/mL
Enterobacter cloacae [20]
  MIC: > 256 µg/mL
Klebsiella pneumoniae [21]
  MIC: 128 µg/mL
Klebsiella pneumoniae [22]
  MIC: 1 µg/mL
Citrobacter freundii [23]
  MIC: 1 µg/mL
Enterobacter cloacae [24]
  MIC: 16 µg/mL
Enterobacter cloacae [25]
  MIC: 128 µg/mL
Enterobacter cloacae [26]
  MIC: 1 µg/mL
Enterobacter cloacae [27]
  MIC: > 256 µg/mL
Citrobacter freundii [28]
  MIC: > 256 µg/mL
Klebsiella pneumoniae [29]
  MIC: > 256 µg/mL
Enterobacter cloacae [30]
  MIC: 8 µg/mL
Enterobacter cloacae [31]
  MIC: > 256 µg/mL
Enterobacter cloacae [32]
  MIC: 4 µg/mL
Citrobacter freundii [33]
  MIC: 1 µg/mL
Enterobacter cloacae [34]
  MIC: > 256 µg/mL
Klebsiella pneumoniae [35]
  MIC: 128 µg/mL
Klebsiella pneumoniae [36]
  MIC: > 256 µg/mL
Citrobacter freundii [37]
  MIC: 16 µg/mL

## CO[C@@]1(NC(=O)Cc2cccs2)C(=O)N2C(C(=O)O)=C(COC(N)=O)CS[C@@H]21 [CEFOXITIN]
Klebsiella pneumoniae [1]
  MIC: 8 µg/mL (≈ 18.7 µM)
Klebsiella pneumoniae [2]
  MIC: 256 µg/mL (≈ 599 µM)
Citrobacter freundii [3]
  MIC: > 256 µg/mL
Klebsiella pneumoniae [4]
  MIC: 4 µg/mL (≈ 9.36 µM)
Klebsiella pneumoniae [5]
  MIC: 4 µg/mL (≈ 9.36 µM)
Klebsiella pneumoniae [38]
  MIC: 2 µg/mL (≈ 4.68 µM)
Escherichia coli [6]
  MIC: 4 µg/mL (≈ 9.36 µM)
Enterobacter cloacae [7]
  MIC: 32 µg/mL (≈ 74.9 µM)
Enterobacter cloacae [8]
  MIC: > 256 µg/mL
Citrobacter freundii [9]
  MIC: 2 µg/mL (≈ 4.68 µM)
Escherichia coli [39]
  MIC: 2 µg/mL (≈ 4.68 µM)
Klebsiella pneumoniae [10]
  MIC: 16 µg/mL (≈ 37.4 µM)
Citrobacter freundii [11]
  MIC: > 256 µg/mL
Enterobacter cloacae [12]
  MIC: 256 µg/mL (≈ 599 µM)
Citrobacter freundii [13]
  MIC: 256 µg/mL (≈ 599 µM)
Enterobacter cloacae [14]
  MIC: 4 µg/mL (≈ 9.36 µM)
Enterobacter cloacae [15]
  MIC: 2 µg/mL (≈ 4.68 µM)
Citrobacter freundii [16]
  MIC: 8 µg/mL (≈ 18.7 µM)
Escherichia coli [17]
  MIC: 4 µg/mL (≈ 9.36 µM)
Klebsiella pneumoniae [18]
  MIC: 32 µg/mL (≈ 74.9 µM)
Escherichia coli [19]
  MIC: 8 µg/mL (≈ 18.7 µM)
Enterobacter cloacae [20]
  MIC: 4 µg/mL (≈ 9.36 µM)
Klebsiella pneumoniae [21]
  MIC: 256 µg/mL (≈ 599 µM)
Klebsiella pneumoniae [22]
  MIC: 2 µg/mL (≈ 4.68 µM)
Citrobacter freundii [23]
  MIC: 64 µg/mL (≈ 150 µM)
Enterobacter cloacae [24]
  MIC: > 256 µg/mL
Enterobacter cloacae [25]
  MIC: 256 µg/mL (≈ 599 µM)
Enterobacter cloacae [26]
  MIC: 4 µg/mL (≈ 9.36 µM)
Enterobacter cloacae [27]
  MIC: 4 µg/mL (≈ 9.36 µM)
Citrobacter freundii [40]
  MIC: 2 µg/mL (≈ 4.68 µM)
Citrobacter freundii [28]
  MIC: > 256 µg/mL
Klebsiella pneumoniae [29]
  MIC: 64 µg/mL (≈ 150 µM)
Enterobacter cloacae [30]
  MIC: > 256 µg/mL
Enterobacter cloacae [31]
  MIC: > 256 µg/mL
Enterobacter cloacae [32]
  MIC: 4 µg/mL (≈ 9.36 µM)
Citrobacter freundii [33]
  MIC: > 256 µg/mL
Enterobacter cloacae [34]
  MIC: 256 µg/mL (≈ 599 µM)
Klebsiella pneumoniae [35]
  MIC: 64 µg/mL (≈ 150 µM)
Klebsiella pneumoniae [36]
  MIC: 64 µg/mL (≈ 150 µM)
Escherichia coli [41]
  MIC: 2 µg/mL (≈ 4.68 µM)
Citrobacter freundii [37]
  MIC: 2 µg/mL (≈ 4.68 µM)
